In ChEMBL document CHEMBL1687778, “Genetic determinants involved in the susceptibility of Pseudomonas aeruginosa to beta-lactam antibiotics” (2010):

Legend:
Type in all cases: functional
Pseudomonas aeruginosa [1] = assay: Antimicrobial activity against Pseudomonas aeruginosa PA14 PA0503 harboring mutation in Putative biotin synthesis protein BioC by Etest method
Summary of the method: (§1)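 Overnight LB cultures (37°C) diluted in sterile 0.85% NaCl to about 1 × 10^7 CFU/ml. 100 µl spread on Mueller-Hinton agar, one Etest strip per plate, 18 h at 37°C. Ceftazidime, imipenem and meropenem tested. Wild-type PA14 plate included in each set. Each mutant verified in triplicate.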

Pseudomonas aeruginosa [2] = assay: Antimicrobial activity against Pseudomonas aeruginosa PA14 PA3978 harboring mutation in hypothetical protein by Etest method
Summary of the method: (§2)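 Etest MIC. Overnight LB cultures at 37°C were diluted in sterile 0.85% NaCl to about 1 × 10^7 CFU/ml. 100 µl was spread on Mueller-Hinton agar, one strip was placed per plate, and plates were incubated at 37°C for 18 h. Equal cell numbers were seeded per plate, and results were verified in triplicate. PA14 wild type was included in each set as a susceptibility control.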

Pseudomonas aeruginosa [3] = assay: Antimicrobial activity against Pseudomonas aeruginosa PA14 PA0479 harboring mutation in putative transcriptional regulator, LysR family by Etest method; summary of the method: as §1
Pseudomonas aeruginosa [4] = assay: Antimicrobial activity against Pseudomonas aeruginosa PA14 PA2963 harboring mutation in putative aminodeoxychorismate lyase by Etest method; summary of the method: as §1
Pseudomonas aeruginosa [5] = assay: Antimicrobial activity against Pseudomonas aeruginosa PA14 PA2621 harboring clpS mutant gene by Etest method; summary of the method: as §1
Pseudomonas aeruginosa [6] = assay: Antimicrobial activity against Pseudomonas aeruginosa PA14 PA3247 harboring mutation in putative aspartyl aminopeptidase by Etest method; summary of the method: as §1
Pseudomonas aeruginosa [7] = assay: Antimicrobial activity against Pseudomonas aeruginosa PA14 PA0908 harboring mutation in hypothetical protein by Etest method; summary of the method: as §1
Pseudomonas aeruginosa [8] = assay: Antimicrobial activity against Pseudomonas aeruginosa PA14 PA2797 harboring mutation in putative anti-anti-sigma factor by Etest method; summary of the method: as §1
Pseudomonas aeruginosa [9] = assay: Antimicrobial activity against Pseudomonas aeruginosa PA14 PA4007 harboring proA mutant gene by Etest method; summary of the method: as §2
Pseudomonas aeruginosa [10] = assay: Antimicrobial activity against Pseudomonas aeruginosa PA14 PA5001 harboring mutation in conserved hypothetical protein by Etest method; summary of the method: as §2
Pseudomonas aeruginosa [11] = assay: Antimicrobial activity against Pseudomonas aeruginosa PA14 PA0807 harboring ampDh3 mutant gene by Etest method; summary of the method: as §1
Pseudomonas aeruginosa [12] = assay: Antimicrobial activity against Pseudomonas aeruginosa PA14 PA1553 harboring mutation in putative cytochrome c oxidase, cbb3 type, subunit II by Etest method; summary of the method: as §1
Pseudomonas aeruginosa [13] = assay: Antimicrobial activity against Pseudomonas aeruginosa PA14 PA5366 harboring pstB mutant gene by Etest method; summary of the method: as §2
Pseudomonas aeruginosa [14] = assay: Antimicrobial activity against Pseudomonas aeruginosa PA14 PA5038 harboring aroB mutant gene by Etest method; summary of the method: as §2
Pseudomonas aeruginosa [15] = assay: Antimicrobial activity against Pseudomonas aeruginosa PA14 PA4459 harboring mutation in Conserved hypothetical protein by Etest method; summary of the method: as §2
Pseudomonas aeruginosa [16] = assay: Antimicrobial activity against Pseudomonas aeruginosa PA14 PA3262 harboring fklB mutant gene by Etest method; summary of the method: as §2
Pseudomonas aeruginosa [17] = assay: Antimicrobial activity against Pseudomonas aeruginosa PA14 PA3620 harboring mutS mutant gene by Etest method; summary of the method: as §2
Pseudomonas aeruginosa [18] = assay: Antimicrobial activity against Pseudomonas aeruginosa PA14 PA4269 harboring rpoC mutant gene by Etest method; summary of the method: as §2
Pseudomonas aeruginosa [19] = assay: Antimicrobial activity against Pseudomonas aeruginosa PA14 PA3145 harboring wbpL mutant gene by Etest method; summary of the method: as §1
Pseudomonas aeruginosa [20] = assay: Antimicrobial activity against Pseudomonas aeruginosa PA14 PA5130 harboring mutation in putative rhodanese-like domain protein by Etest method; summary of the method: as §2
Pseudomonas aeruginosa [21] = assay: Antimicrobial activity against Pseudomonas aeruginosa PA14 PA1195 harboring mutation in putative dimethylarginine dimethylaminohydrolase by Etest method; summary of the method: as §1
Pseudomonas aeruginosa [22] = assay: Antimicrobial activity against Pseudomonas aeruginosa PA14 PA5005 harboring mutation in putative carbamoyltransferase by Etest method; summary of the method: as §2
Pseudomonas aeruginosa [23] = assay: Antimicrobial activity against Pseudomonas aeruginosa PA14 PA4069 harboring mutation in putative dTDP-4-rhamnose reductase-related protein by Etest method; summary of the method: as §2
Pseudomonas aeruginosa [24] = assay: Antimicrobial activity against Pseudomonas aeruginosa PA14 PA3433 harboring mutation in putative transcriptional regulator, LysR family by Etest method; summary of the method: as §2
Pseudomonas aeruginosa [25] = assay: Antimicrobial activity against Pseudomonas aeruginosa PA14 PA3818 harboring suhB mutant gene by Etest method; summary of the method: as §2
Pseudomonas aeruginosa [26] = assay: Antimicrobial activity against Pseudomonas aeruginosa PA14 PA4745 harboring nusA mutant gene by Etest method; summary of the method: as §2
Pseudomonas aeruginosa [27] = assay: Antimicrobial activity against Pseudomonas aeruginosa PA14 PA4393 harboring mutation in putative permease by Etest method; summary of the method: as §2
Pseudomonas aeruginosa [28] = assay: Antimicrobial activity against Pseudomonas aeruginosa PA14 PA14_23420 harboring mutation in putative zinc-binding dehydrogenase by Etest method; summary of the method: as §1
Pseudomonas aeruginosa [29] = assay: Antimicrobial activity against Pseudomonas aeruginosa PA14 PA2615 harboring ftsK mutant gene by Etest method; summary of the method: as §1
Pseudomonas aeruginosa [30] = assay: Antimicrobial activity against Pseudomonas aeruginosa PA14 PA14_59780 harboring rcsC mutant gene by Etest method; summary of the method: as §1
Pseudomonas aeruginosa [31] = assay: Antimicrobial activity against Pseudomonas aeruginosa PA14 PA0402 harboring pyrB mutant gene by Etest method; summary of the method: as §1
Pseudomonas aeruginosa [32] = assay: Antimicrobial activity against Pseudomonas aeruginosa PA14 PA5174 harboring mutation in putative beta-ketoacyl synthase by Etest method; summary of the method: as §2
Pseudomonas aeruginosa [33] = assay: Antimicrobial activity against Pseudomonas aeruginosa PA14 PA0011 harboring mutation in putative 2-OH-lauroyltransferase by Etest method; summary of the method: as §1
Pseudomonas aeruginosa [34] = assay: Antimicrobial activity against Pseudomonas aeruginosa PA14 PA14_15600 harboring mutation in conserved hypothetical protein by Etest method; summary of the method: as §1
Pseudomonas aeruginosa [35] = assay: Antimicrobial activity against Pseudomonas aeruginosa PA14 PA2487 harboring mutation in hypothetical protein by Etest method; summary of the method: as §1
Pseudomonas aeruginosa [36] = assay: Antimicrobial activity against Pseudomonas aeruginosa PA14 PA4550 harboring fimU mutant gene by Etest method; summary of the method: as §2
Pseudomonas aeruginosa [37] = assay: Antimicrobial activity against Pseudomonas aeruginosa PA14 PA0420 harboring bioA mutant gene by Etest method; summary of the method: as §1
Pseudomonas aeruginosa [38] = assay: Antimicrobial activity against Pseudomonas aeruginosa PA14 PA0401 harboring mutation in Noncatalytic dihydroorotase-like protein by Etest method; summary of the method: as §1
Pseudomonas aeruginosa [39] = assay: Antimicrobial activity against Pseudomonas aeruginosa PA14 PA0427 harboring oprM mutant gene by Etest method; summary of the method: as §1
Pseudomonas aeruginosa [40] = assay: Antimicrobial activity against Pseudomonas aeruginosa PA14 PA4402 harboring argJ mutant gene by Etest method; summary of the method: as §2
Pseudomonas aeruginosa [41] = assay: Antimicrobial activity against Pseudomonas aeruginosa PA14 PA1348 harboring mutation in conserved hypothetical protein by Etest method; summary of the method: as §1
Pseudomonas aeruginosa [42] = assay: Antimicrobial activity against Pseudomonas aeruginosa PA14 PA3667 harboring mutation in putative cysteine sulfinate desulfinase by Etest method; summary of the method: as §2
Pseudomonas aeruginosa [43] = assay: Antimicrobial activity against Pseudomonas aeruginosa PA14 PA3520 harboring mutation in putative periplasmic metal-binding protein by Etest method; summary of the method: as §2
Pseudomonas aeruginosa [44] = assay: Antimicrobial activity against Pseudomonas aeruginosa PA14 PA3050 harboring pyrD mutant gene by Etest method; summary of the method: as §1
Pseudomonas aeruginosa [45] = assay: Antimicrobial activity against Pseudomonas aeruginosa PA14 PA5192 harboring pckA mutant gene by Etest method; summary of the method: as §2
Pseudomonas aeruginosa [46] = assay: Antimicrobial activity against Pseudomonas aeruginosa PA14 PA0667 harboring mutation in putative metallopeptidase by Etest method; summary of the method: as §1
Pseudomonas aeruginosa [47] = assay: Antimicrobial activity against Pseudomonas aeruginosa PA14 PA4946 harboring mutL mutant gene by Etest method; summary of the method: as §2

Measured: MIC

CC(C)(O/N=C(\C(=O)N[C@@H]1C(=O)N2C(C(=O)[O-])=C(C[n+]3ccccc3)CS[C@H]12)c1csc(N)n1)C(=O)O [CEFTAZIDIME]
0.38 µg/mL: Pseudomonas aeruginosa [30] | Pseudomonas aeruginosa [31] | Pseudomonas aeruginosa [33] | Pseudomonas aeruginosa [38] | Pseudomonas aeruginosa [39]
2 µg/mL: Pseudomonas aeruginosa [3] | Pseudomonas aeruginosa [6] | Pseudomonas aeruginosa [7] | Pseudomonas aeruginosa [17] | Pseudomonas aeruginosa [19] | Pseudomonas aeruginosa [28] | Pseudomonas aeruginosa [35] | Pseudomonas aeruginosa [36] | Pseudomonas aeruginosa [46]
4 µg/mL: Pseudomonas aeruginosa [5]
3 µg/mL: Pseudomonas aeruginosa [8] | Pseudomonas aeruginosa [10] | Pseudomonas aeruginosa [14] | Pseudomonas aeruginosa [22] | Pseudomonas aeruginosa [40] | Pseudomonas aeruginosa [42]
1.5 µg/mL: Pseudomonas aeruginosa [15] | Pseudomonas aeruginosa [34] | Pseudomonas aeruginosa [41] | Pseudomonas aeruginosa [43] | Pseudomonas aeruginosa [47]
0.5 µg/mL: Pseudomonas aeruginosa [1] | Pseudomonas aeruginosa [18] | Pseudomonas aeruginosa [21] | Pseudomonas aeruginosa [24] | Pseudomonas aeruginosa [25] | Pseudomonas aeruginosa [37] | Pseudomonas aeruginosa [44] | Pseudomonas aeruginosa [45]
0.25 µg/mL: Pseudomonas aeruginosa [29]
1 µg/mL: Pseudomonas aeruginosa [32]
0.75 µg/mL: all other assays above

C[C@@H](O)[C@H]1C(=O)N2C(C(=O)O)=C(SCCNC=N)C[C@H]12 [IMIPENEM ANHYDROUS]
0.19 µg/mL: Pseudomonas aeruginosa [1] | Pseudomonas aeruginosa [9] | Pseudomonas aeruginosa [20] | Pseudomonas aeruginosa [24] | Pseudomonas aeruginosa [29]
0.25 µg/mL: Pseudomonas aeruginosa [4] | Pseudomonas aeruginosa [13] | Pseudomonas aeruginosa [15] | Pseudomonas aeruginosa [16] | Pseudomonas aeruginosa [22] | Pseudomonas aeruginosa [23] | Pseudomonas aeruginosa [26] | Pseudomonas aeruginosa [27] | Pseudomonas aeruginosa [44]
1.5 µg/mL: Pseudomonas aeruginosa [7]
0.75 µg/mL: Pseudomonas aeruginosa [42]
1 µg/mL: Pseudomonas aeruginosa [3] | Pseudomonas aeruginosa [11] | Pseudomonas aeruginosa [12]
0.125 µg/mL: Pseudomonas aeruginosa [32] | Pseudomonas aeruginosa [37]
0.5 µg/mL: Pseudomonas aeruginosa [8] | Pseudomonas aeruginosa [18] | Pseudomonas aeruginosa [30] | Pseudomonas aeruginosa [34] | Pseudomonas aeruginosa [35] | Pseudomonas aeruginosa [36] | Pseudomonas aeruginosa [41] | Pseudomonas aeruginosa [43] | Pseudomonas aeruginosa [46]
0.094 µg/mL: Pseudomonas aeruginosa [2]
0.38 µg/mL: all other assays above
